Reference: paper PMC7134334 (Neuropharmacology, 2016)

Experiments:
[1] = tested on: WT Kv3.1 channels and VSD chimeras (S1-S4, S1-S3a, S3b-S4); type: cell-based; conditions: block calculated at depolarizing potentials of V1/2 +30 mV
Kv3.1_S1-S4_2.1 = assay: Patch-clamp current inhibition by gambierol, Kv3.1_S1-S4_2.1 chimera; type: cell-based; conditions: read-out: IC50 (concentration that induces 50% current inhibition); Kv3.1_S1-S4_2.1 in Ltk− cells; n = 4
Method in brief: (§1)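 Ltk− mouse fibroblasts (DMEM, 10% horse serum) transiently PEI-transfected with 15–200 ng cDNA, recorded ~20–28 h later at 20–23 °C. Bath (mM): NaCl 130, KCl 4, CaCl2 1.8, MgCl2 1, HEPES 10, glucose 10, pH 7.35. Pipette: KCl 110, K4BAPTA 5, K2ATP 5, MgCl2 1, HEPES 10, pH 7.2. Fast-perfused, final DMSO ≤0.5%. Fraction of current left at +40 mV Hill-fitted for IC50. Cells with >5 mV voltage error excluded. Mean ± SEM over cells.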

Kv3.1_S3b-S4_2.1 = assay: Patch-clamp current inhibition by gambierol, Kv3.1_S3b-S4_2.1 chimera; type: cell-based; conditions: read-out: IC50 (concentration that induces 50% current inhibition); Kv3.1_S3b-S4_2.1 in Ltk− cells; n = 4
Method in brief: as §1

Kv3.1 [2] = biological target: T1, Kv3.1 (Homo sapiens, UniProt P48547); assay: Patch-clamp current inhibition by gambierol, WT Kv3.1 in Ltk− cells; type: cell-based; conditions: read-out: IC50 (concentration that induces 50% current inhibition); WT Kv3.1 expressed in Ltk− cells; mean ± SEM
T1 sequence (P48547 1-511): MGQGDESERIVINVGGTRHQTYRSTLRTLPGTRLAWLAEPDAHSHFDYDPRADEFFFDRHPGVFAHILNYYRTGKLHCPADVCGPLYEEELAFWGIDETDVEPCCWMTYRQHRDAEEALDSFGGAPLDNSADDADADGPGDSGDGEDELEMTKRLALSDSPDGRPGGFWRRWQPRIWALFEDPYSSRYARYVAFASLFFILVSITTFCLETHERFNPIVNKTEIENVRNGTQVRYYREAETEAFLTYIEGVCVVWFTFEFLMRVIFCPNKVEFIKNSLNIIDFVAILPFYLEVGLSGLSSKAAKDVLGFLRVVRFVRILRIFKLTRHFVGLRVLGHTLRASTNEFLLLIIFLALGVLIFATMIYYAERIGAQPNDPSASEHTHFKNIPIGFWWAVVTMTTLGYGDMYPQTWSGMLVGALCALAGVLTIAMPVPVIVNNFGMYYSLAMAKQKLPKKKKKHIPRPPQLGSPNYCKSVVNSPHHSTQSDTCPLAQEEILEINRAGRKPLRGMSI
Method in brief: as §1

Kv3.1_S1-S3a_2.1 = assay: Patch-clamp current inhibition by gambierol, Kv3.1_S1-S3a_2.1 chimera; type: cell-based; conditions: read-out: IC50 (concentration that induces 50% current inhibition); Kv3.1_S1-S3a_2.1 in Ltk− cells; n = 3
Method in brief: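 Ltk− mouse fibroblasts (DMEM, 10% horse serum) transiently PEI-transfected with channel cDNA and patch-clamped 20–28 h later at 20–23 °C. Bath (mM): NaCl 130, KCl 4, CaCl2 1.8, MgCl2 1, HEPES 10, glucose 10, pH 7.35; pipette KCl-based with BAPTA, ATP, pH 7.2. Toxin perfused from DMSO stock (final DMSO ≤0.5%). Remaining current at +40 mV Hill-fitted for IC50; mean ± SEM over cells.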

Kv2.1 V404T_S3b-S4_3.1 = assay: Patch-clamp current inhibition by gambierol, Kv2.1 V404T_S3b-S4_3.1 chimera; type: cell-based
Method in brief: as §1

Kv3.1 [3] = biological target: T1, Kv3.1; conditions: ref Kopljar et al., 2013; cited from earlier work

Compound | differences in IC50 values between WT channels and chimeras [1] | IC50 (Kv3.1_S1-S4_2.1) | IC50 (Kv3.1_S3b-S4_2.1) | IC50 (Kv3.1 [2]) | IC50 (Kv3.1_S1-S3a_2.1) | fold difference compared to the Kv2.1 V404T mutant (Kv2.1 V404T_S3b-S4_3.1; Kv2.1 V404T_S3b-S4_3.1 vs previously reported Kv2.1 V404T value) | IC50 (Kv2.1 V404T_S3b-S4_3.1; read-out: IC50 (concentration that induces 50% current inhibition), Kv2.1 V404T_S3b-S4_3.1 in Ltk− cells, n = 3) | shift of the voltage dependence of activation to more positive potentials (Kv3.1 [3])
O=C(NCC1CCCCN1)c1cc(OCC(F)(F)F)ccc1OCC(F)(F)F (centres unmarked) [Flecainide] | < 2 fold |  |  |  |  |  |  | 
C=CC/C=C\C=C/[C@H]1O[C@H]2C[C@H]3O[C@H]4CC[C@H]5O[C@H]6C[C@@]7(C)O[C@@]8(C)[C@@H](O)C[C@H](CCCO)O[C@@H]8C[C@@H]7O[C@@H]6C[C@@H]5O[C@]4(C)C[C@]3(C)O[C@@H]2C=C[C@]1(C)O [gambierol, Gambierol] |  | 280 ± 40 nM | 143 ± 28 nM | 1.2 ± 0.2 nM | 1.9 ± 0.2 nM | ~ 2 fold | 900 ± 41 nM | more than +120 mV
